# High-throughput results (PubChem BioAssay)
# Most compounds without a hit are left out; they make up all but 3.5% or so of the library.
# RGS4 pot – RGS4 potentiators or activators, primary screen, cell-based, HEK293 M3R inducible RGS4, calcium flux; B-score at 10 µM; hit rate 0.92% among 310,000; carbachol calcium flux Fluo4; active compounds read low;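 active = B-score of the integrated calcium signal more than 4 SD below the library mean, with starting fluorescence not abnormally high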;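 note: negative B-score means reduced calcium response which marks RGS4 activation or potentiation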
#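 System: HEK293 FlpIn-TREx cells, stable M3R, doxycycline-inducible RGS4. Timing: overnight RGS4 induction, 30 min dye load 37 °C, 20 min compound RT. Also added: carbachol, ECmax concentration. Measured by: Fluo4 fluorescence kinetic imaging of calcium. Evaluation: integrated calcium ratio converted to B score.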
# MrgX1 antagonist – antagonists of human MrgX1 receptor, primary screen, HEK293 cells, Fluo-4 calcium flux. B-score at 10 µM. hit rate 1.3% among 310,000. BAM8-22 antagonism; active compounds read low;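 active = calcium-response B-score plate-corrected more than 3 library SD below zero, starting fluorescence within 5 deviations, no agonist response on first addition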;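 note: peak minus trough fluorescence over baseline after final BAM8-22 challenge near maximal dose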
# Target sequence (Q96LB2 whole entry, looked up): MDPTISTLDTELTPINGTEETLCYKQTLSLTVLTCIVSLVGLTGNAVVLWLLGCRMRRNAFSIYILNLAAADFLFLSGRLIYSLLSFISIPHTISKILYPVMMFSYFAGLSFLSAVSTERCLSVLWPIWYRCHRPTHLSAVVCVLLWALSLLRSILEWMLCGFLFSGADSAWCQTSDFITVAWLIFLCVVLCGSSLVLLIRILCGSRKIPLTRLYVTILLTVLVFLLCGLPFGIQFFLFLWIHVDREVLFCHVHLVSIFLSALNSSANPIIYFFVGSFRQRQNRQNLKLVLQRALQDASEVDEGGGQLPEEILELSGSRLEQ
# MrgX1 allo act – positive allosteric modulators of MrgX1, primary screen, HEK293 cells, Fluo-4 calcium flux; Mas-related G-protein coupled receptor member X1 (Homo sapiens), Q96LB2; FDSS; active compounds read high; B-score at 10 µM; hit rate 0.63% among 310,000; AID 588675, 2011;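 active = plate-corrected calcium response at least 3 library SD above typical, normal starting fluorescence, not activating the receptor alone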;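 note: compound read alongside a low EC10 to EC30 dose of BAM8-22 agonist; peak minus trough fluorescence over baseline measured at the second addition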
# RGS4 block – RGS4 inhibitors, primary screen, cell-based, HEK293 M3R inducible RGS4, calcium flux. Fluo-4 calcium flux; active compounds read high; triggered by carbachol at its EC20. B-score at 10 µM. hit rate 0.45% among 310,000;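 active = B-score, a plate-corrected calcium signal, over three deviations above library mean, with baseline fluorescence within five deviations of library mean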;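 note: RGS4 expression induced by doxycycline in cells with stable M3 receptor; B-score is computed from the integrated fluorescence ratio over baseline after carbachol; higher B-score means a larger calcium signal and so more RGS4 inhibition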
# Target sequence (P49798 whole entry, looked up): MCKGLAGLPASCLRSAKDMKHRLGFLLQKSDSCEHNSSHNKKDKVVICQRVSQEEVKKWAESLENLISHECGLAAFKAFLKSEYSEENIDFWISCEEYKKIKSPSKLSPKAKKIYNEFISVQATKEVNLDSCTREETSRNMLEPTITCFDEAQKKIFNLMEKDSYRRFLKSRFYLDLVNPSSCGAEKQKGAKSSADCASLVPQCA
# MrgX1 ag – agonists of human MrgX1 receptor, primary screen, HEK293 cells, Fluo-4 calcium flux | B-score at 10 µM | AID 588627, 2011 | Mas-related G-protein coupled receptor member X1 (Homo sapiens), Q96LB2 | hit rate 0.44% among 310,000 | Fluo-4 calcium fluorescence, agonist mode; active compounds read high;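 active = calcium response B-score plate-corrected fluorescence ratio at least 3 library SD, with starting fluorescence B-score inside 5 SD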
#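 Test system: HEK293 cells stably expressing human MrgX1 receptor; Input: fifteen thousand cells per well; Dosing: compound delivered in addition one of three; Schedule: overnight seeding, then 1 h dark dye loading; Technique: Fluo-4 NW calcium fluorescence; Measure: B-scored fluorescence response ratio; Controls: positive and negative controls per plate.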
# RGS4 inh valid – enhanced carbachol calcium response, M3R/RGS4 cells, RGS4 inhibitor project, cell-based, validation screen, HEK293 M3R/RGS4, calcium flux; carbachol calcium Fluo-4 fluorescence; carbachol added at its EC20; 0 = buffer wells, 100 = carbachol control; calcium response, % at 10 µM; shares compounds with RGS4 block; hit rate 65% among 1,700;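 active = duplicate-averaged calcium response above the buffer-only control mean plus 5 SD of those controls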;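 note: integrated fluorescence ratio F max minus min over baseline F0; higher response in RGS4-induced cells means RGS4 inhibition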
# RGS4 uninduced – carbachol calcium response in non-induced M3R cells, confirmation, counter-screen for RGS4 inhibitor project, cell-based, HEK293 M3R; shares compounds with RGS4 block; carbachol calcium Fluo-4; submaximal (EC20) carbachol stimulus; buffer wells 0%, carbachol control wells 100%; activity (percent), % at 10 µM; hit rate 20% among 1,900; AID 493000, 2010; call rule not given here;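 note: RGS4 induction absent so cells express M3R without RGS4; higher means more calcium signal and flags a non-specific hit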
# RGS4 inh ctr2 – second counter-screen for RGS4 inhibitors: non-induced cells without carbachol; shares compounds with RGS4 block; HEK293 M3R/RGS4 non-induced, Fluo-4 calcium, no carbachol; normalised: buffer wells 0%, carbachol wells 100%; calcium response (agonist-mode artifact), % at 10 µM; hit rate 22% among 1,900; AID 493001;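 active = duplicate-averaged calcium rise in uninduced cells above buffer wells' mean plus 5 SD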
# MrgX1 ag reconf – MrgX1 receptor agonists, duplicate retest, confirmation, HEK293 cells, Fluo-4 calcium flux | activation, % at 10 µM | hit rate 78% among 600 | Fluo-4 calcium fluorescence, FDSS | AID 602412, 2012 | shares compounds with MrgX1 ag;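 active = calcium signal rise, corrected for plate position, at least 3 library SD high, with starting brightness within 5 such deviations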
# MrgX1 ant reconf – MrgX1 receptor antagonists, duplicate retest, confirmation, HEK293 cells, Fluo-4 calcium flux; hit rate 19% among 2,300; shares compounds with MrgX1 antagonist; BAM8-22 calcium flux; active compounds read low; remaining BAM8-22 calcium response % of control (active compounds read low), % at 10 µM;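 active = remaining agonist calcium response no higher than 100% minus 3 SD of agonist-only control wells, with starting fluorescence near control levels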;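 note: agonist BAM8-22 given at a near maximal EC90 to ECmax level; peak minus minimum fluorescence divided by baseline after agonist addition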
# HEK293 Ca flux – nonspecific calcium signal in parental HEK293, confirmation, counter-screen for MrgX1 antagonist project, parental HEK293 cells, Fluo-4 calcium flux; shares compounds with MrgX1 antagonist; Fluo-4 calcium fluorescence, FDSS; fluorescence ratio F(max-min)/F0 at 10 µM; hit rate 2% among 4,000;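 active = duplicate-averaged calcium fluorescence ratio at least three times the standard deviation of buffer wells, a nonspecific response in parental cells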
# HEK293 Ca counter – calcium response in parental HEK293 cells, primary screen, counter-screen for MrgX1 allosteric activator project, cell-based, Fluo-4 calcium flux, duplicate; shares compounds with MrgX1 antagonist; Fluo-4 fluorescence ratio; active compounds read high; fluorescence ratio F(max-min)/F0 at 10 µM; hit rate 0.4% among 4,000; AID 624114, 2012;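 active = calcium fluorescence ratio, averaged over duplicates, at least 3 SD of the buffer-well ratio, meaning a nonspecific response in receptor-free cells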;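 note: untransfected parental HEK293 lacking MrgX1 used as counterscreen for MrgX1 allosteric activators; fluorescence change taken during the second addition on a kinetic imager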
# HEK293 Ca cntr2 – calcium response in parental HEK293 cells, primary screen, counter-screen for MrgX1 agonist project, cell-based, Fluo-4 calcium flux, duplicate, agonist mode | shares compounds with MrgX1 antagonist | fluorescence ratio F(max-min)/F0 at 10 µM | AID 624115, 2012 | Fluo-4 calcium fluorescence (FDSS); active compounds read high | hit rate 8.7% among 4,000;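 active = calcium fluorescence ratio at least three times the spread of buffer wells, meaning a non-specific response in parental cells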
# * = called active by the depositor; i = inactive; · = no result given.
SMILES,RGS4 pot,MrgX1 antagonist,MrgX1 allo act,RGS4 block,MrgX1 ag,MrgX1 ag reconf,HEK293 Ca flux,HEK293 Ca counter,HEK293 Ca cntr2,others
COc1ccc(NC(=O)CC2SC(=NCc3ccccc3OC)NC2=O)cc1 (stereo not given),i,i,i,i,i,·,·,·,·,RGS4 uninduced=i;RGS4 inh ctr2=i
COc1ccc(-n2c(O)c(/C=N/NS(=O)(=O)c3ccc(C)cc3)c3ccccc3c2=O)cc1OC,-7*,i,i,i,86*,199%*,i,i,67*,
CS(=O)(=O)Nc1cccc(C2=NN(C(=O)CCCC(=O)O)C(c3cccs3)C2)c1 (stereo not given),i,i,i,i,i,·,·,·,·,
COc1ccc(Nc2nc(N3CCCC3)nc(N3CCCC3)n2)c(OC)c1,i,i,i,i,i,·,·,·,·,RGS4 inh valid=i;RGS4 uninduced=i;RGS4 inh ctr2=i
Cc1ccc(NCC(=O)N/N=C/c2cccc(Oc3ccccc3)c2)cc1,i,i,i,13*,i,·,·,·,·,RGS4 inh valid=20%*;RGS4 uninduced=i;RGS4 inh ctr2=i
Cc1[nH]c2ccc(Br)cc2c(=O)c1CN1CCCCCC1,i,i,i,i,i,·,·,·,·,
CCOC(=O)[C@@H]1[C@H]2COc3cc(OC)ccc3[C@H]2N2C(=O)N(c3cccc(Cl)c3)C(=O)[C@@]12C,i,i,i,i,i,·,·,·,·,RGS4 inh valid=i;RGS4 uninduced=i;RGS4 inh ctr2=i
Cc1ccc(NC(=O)c2cncc(Br)c2)c(O)c1,i,i,i,i,i,·,·,·,·,
COc1ccc(/C=C/C(=O)c2ccc([N+](=O)[O-])o2)cc1OC,i,i,i,i,i,·,·,·,·,RGS4 uninduced=i;RGS4 inh ctr2=i
O=C(CN(c1ccc(F)cc1)S(=O)(=O)c1ccc2c(c1)OCCO2)Nc1cccnc1,i,i,i,i,40*,i,i,i,i,
COc1cc(/C=C(\NC(C)=O)C(=O)Nc2cccc(O)c2)ccc1OC(C)=O,i,i,i,i,i,·,·,·,·,
COc1ccc(C(=O)CCN2CCc3cc(OC)c(OC)cc3C2)cc1,i,i,i,i,42*,i,i,i,i,RGS4 uninduced=i;RGS4 inh ctr2=8.5%*
N#CC1=C(N)Oc2cc(O)ccc2C1c1cccs1 (stereo not given),i,i,i,i,29*,i,i,i,i,
O=C(c1ccc([N+](=O)[O-])o1)N1CCN(c2nc3c(F)cc(F)cc3s2)CC1,i,i,i,i,i,·,·,·,·,
Cc1ccc(NC(=O)OCc2cc(-c3ccccc3)on2)cc1,i,i,i,i,i,·,·,·,·,RGS4 inh valid=i;RGS4 uninduced=i;RGS4 inh ctr2=i
O=C(N/N=C/c1c[nH]c2ccccc12)c1[nH]c2ccc(Br)cc2c1-c1ccccc1,i,·,·,7*,·,·,·,·,·,RGS4 inh valid=18%*;RGS4 uninduced=28%*;RGS4 inh ctr2=i
Cc1ccc(-c2ccc(C(=O)NCc3ccc(Cl)cc3)o2)c2ccccc12,i,i,i,4.8*,i,·,·,·,·,RGS4 inh valid=i;RGS4 uninduced=i;RGS4 inh ctr2=16%*
Cc1c(Cl)cccc1NC(=O)c1ccc(OCC(=O)NCc2ccccc2)cc1,i,i,i,i,i,·,·,·,·,
COc1ccc(OCCSc2nnc(Cc3cccc4ccccc34)n2N)cc1,i,i,i,i,i,·,·,·,·,RGS4 uninduced=i;RGS4 inh ctr2=i
CCOc1cc(/C=C\[N+](=O)[O-])ccc1OCC(=O)Nc1ccccc1C,i,i,i,43*,i,·,·,·,·,RGS4 inh valid=54%*;RGS4 uninduced=47%*;RGS4 inh ctr2=i
Cc1ccc(CN=Cc2[nH]c3ccc(Br)c(Cl)c3c2O)cc1,i,-6.8*,i,i,i,·,0.23*,i,i,RGS4 inh valid=i;RGS4 uninduced=i;RGS4 inh ctr2=48%*;MrgX1 ant reconf=i
CC(C)Oc1ccc(NC(=O)c2ccncc2)cc1,i,i,i,i,i,·,·,·,·,
COc1ccc(/C=C2/C(=O)N(c3ccccc3)N=C2C)cc1Br,i,i,8.9*,24*,i,·,·,·,·,RGS4 inh valid=i;RGS4 uninduced=i;RGS4 inh ctr2=i
CCCCN(C)c1nc(-c2ccco2)c2c(c1C#N)CC(C)(C)OC2,i,i,i,7.2*,28*,84%*,i,i,i,RGS4 inh valid=i;RGS4 uninduced=i;RGS4 inh ctr2=34%*
CCOC(=O)c1c(NC(=O)C(=O)N/N=C/c2ccc(O)c(OC)c2)sc2c1CCCCC2,i,i,i,12*,i,·,·,·,·,RGS4 inh valid=37%*;RGS4 uninduced=54%*;RGS4 inh ctr2=18%*
OCc1nc2ccccc2n1Cc1c(F)cccc1Cl,i,i,i,i,i,·,·,·,·,
CCOC(=O)[C@@H]1[C@H]2COc3ccccc3[C@H]2N2C(=O)N(c3ccc(OC)cc3)C(=O)[C@]12C,i,-6.3*,i,i,i,·,i,i,i,RGS4 inh valid=i;RGS4 uninduced=i;RGS4 inh ctr2=i;MrgX1 ant reconf=i
